# Compounds with a hit are over-represented: about 2.4% of the library has one in this group of screens.
# TDP2 inh – blocks human TDP2 phosphodiesterase activity. AID 720702. inhibition, % at 12.8 µM. recombinant TDP2, T5PNP hydrolysis, p-nitrophenol absorbance 415 nm. 370,000 tested, 0.34% active;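 active means inhibition above the mean of all tested compounds plus 3 SD, set per campaign, cut at about 25% in these data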
# Target sequence (O95551 whole entry, looked up): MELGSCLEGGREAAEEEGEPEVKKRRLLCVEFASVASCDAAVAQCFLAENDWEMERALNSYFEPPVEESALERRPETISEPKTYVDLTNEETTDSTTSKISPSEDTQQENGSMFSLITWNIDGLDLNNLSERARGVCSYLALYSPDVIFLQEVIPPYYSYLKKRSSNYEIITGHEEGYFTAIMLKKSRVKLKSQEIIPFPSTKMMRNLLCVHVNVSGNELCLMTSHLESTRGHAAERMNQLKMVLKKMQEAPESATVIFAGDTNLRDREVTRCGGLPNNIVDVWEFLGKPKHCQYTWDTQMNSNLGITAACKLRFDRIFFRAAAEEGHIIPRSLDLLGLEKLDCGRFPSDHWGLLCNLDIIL
#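 test system = human TDP2 enzyme | input = TDP2 enzyme at 120 nM final | medium = 50 mM Tris-HCl pH 7.5 with Mg2+, KCl, DTT, BSA | also added = T5PNP substrate, 5 mM | times = 2 h at 37 °C | technique = epi absorbance | benchmarks = high control without enzyme, low control DMSO plus TDP2 | replication = each compound tested once, singlicate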
# Apaf-1 inh – inhibitors of human Apaf-1 apoptosome; O14727; reconstituted apoptosome caspase-3 activity, DEVD-Rh110 fluorescence; inhibition, % at 20 µM; 330,000 tested, 0.71% active; AID 489030; active means inhibition of at least 40% at 20 µM
#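 System – cell-free apoptosome with Apaf-1, procaspase-3 and caspase-9 · Buffer or medium – pH 7.5 Hepes buffer with CHAPS, BSA, DTT · Also added – cytochrome c with DEVD-Rh110 · Times – 30 min compound preincubation, 50 min activation, room temperature · Technique – Rh110 fluorescence intensity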
# GSTO1 inh – counter-screen for RBBP9 inhibitors: inhibitors of human GSTO1; P78417; recombinant GSTO1, activity-based probe fluorescence polarization; inhibition, % at 5.96 µM; 300,000 tested, 1.1% active; AID 1974;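 active means inhibition above the campaign mean inhibition plus 3 SD, cut at about 35% in these data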
# Target sequence (P78417 whole entry, looked up): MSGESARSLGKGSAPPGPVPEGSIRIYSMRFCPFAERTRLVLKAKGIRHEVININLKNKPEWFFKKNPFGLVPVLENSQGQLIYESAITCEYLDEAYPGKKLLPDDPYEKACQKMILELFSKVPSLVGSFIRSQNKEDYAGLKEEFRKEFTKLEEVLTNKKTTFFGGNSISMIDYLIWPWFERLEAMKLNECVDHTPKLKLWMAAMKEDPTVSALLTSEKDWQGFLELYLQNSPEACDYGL
# SIAE inh – human SIAE inhibition, primary screen | SIAE FP-Rh probe binding, fluorescence polarization | 370,000 tested, 0.69% active | Q9HAT2 | inhibition, % at 9.66 µM;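 active means inhibition above a cutoff: mean of compounds within the control limits plus 3 SD of those, cut at about 17% in these data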
# TCR-CD3 inh – blocks the human TCR-CD3 interaction. TAMRA-labeled TCR probe fluorescence, biochemical. inhibition, % at 9.4 µM. 360,000 tested, 0.37% active. AID 651800; in the data active means inhibition above about 19%;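 further: recombinant mutant TCR 2C K166C tagged with TAMRA read by polarization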
# PAD4 FP inh – PAD4 (human) enzyme inhibition; Q9UM07; recombinant PAD4, RCA probe fluorescence polarization; inhibition, % at 6.36 µM; 330,000 tested, 0.41% active; AID 485272;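 active means percent inhibition above a cutoff equal to the mean of all tested compounds plus 3 SD, cut at about 15% in these data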
# GSTO1 inh conf – confirmation of human GSTO1 inhibitors; shares compounds with GSTO1 inh; recombinant GSTO1, probe fluorescence polarization; inhibition, % at 5.96 µM; 2,400 tested, 54% active; AID 2176;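 active means inhibition above the primary screen's cutoff, its mean inhibition plus 3 SD, cut at about 35% in these data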;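 further: loss of polarization as inhibitors block binding of rhodamine sulfonate ester activity probe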
# GSTO1 ABPP inh – blocks recombinant human glutathione S-transferase omega 1. shares compounds with GSTO1 inh. recombinant GSTO1, gel ABPP SE-Rh probe fluorescence. inhibition, % at 1 µM. 130 tested, 30% active. AID 463110;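 active means inhibition of the enzyme GSTO1 above about 75%, limit read from the data; inactive means inhibition below that limit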
# Numbers stand for hits; - = inactive; . = no result shown.
SMILES,TDP2 inh,Apaf-1 inh,GSTO1 inh,SIAE inh,TCR-CD3 inh,PAD4 FP inh,GSTO1 inh conf,others
O=S(=O)(NC1=NCCC1)c1ccc(F)cc1F,-,-,-,-,-,-,.,
Cn1c2ccccc2c(=O)n2c(=O)c3ccccc3cc12,.,98.3,78.1,.,.,68.7,-,
C=CCc1ccc(OCCCCNC(C)CC)c(OC)c1 (stereo not drawn),-,-,-,-,-,-,.,
CC(=O)Oc1ccc(-c2cc3c(OC(C)=O)cc(OC(C)=O)cc3oc2=O)cc1,-,-,43.5,-,-,-,-,
Cc1nc(-c2ccc(O)c(O)c2)cs1,-,-,41.7,-,-,-,-,
CCOC(=O)c1nc2ccccc2nc1C,-,-,-,-,-,-,.,
CSc1nsc(/C=C/Nc2ccc(F)cc2)c1C#N,-,-,-,-,-,-,.,
CCOc1ccc2nc(SCC(=O)N3CCN(C(=O)c4ccco4)CC3)sc2c1,-,-,-,-,-,-,.,
COC(=O)CCC(=O)OC1(C)C(=O)C2=CN(C(CO)CO)C(c3ccc(OC)cc3)=CC2=C(Br)C1=O (stereo not drawn),-,81.1,48.7,-,-,-,51.2,
N#CC(=C=[N-])c1nc2ccccc2nc1-[n+]1cccc(NC(=O)c2ccc(F)cc2)c1,-,-,58.9,-,-,-,-,
O=c1[nH]c(=O)n(C2CC(O)C(CO)O2)cc1I (stereo not drawn),-,.,.,-,-,.,.,
CCOC(=O)C1=C(C)N(c2ccccc2)C(=O)/C1=C\c1ccc(O)c(OC)c1,-,-,62.4,-,-,-,-,
COc1ccc(NC(=O)c2nc3nccc(C)n3n2)cc1S(=O)(=O)N1CCOCC1,-,-,.,-,-,-,.,
Cc1ccc2nc(Cl)c3cc(C(=O)NCCCN4CCCC4)sc3c2c1,-,-,-,-,-,-,.,
CCOc1ccc(-n2c(C)cc(C(=O)CCl)c2C)cc1,-,-,93.6,-,-,-,100.4,
O=C(O)c1ccc2c(c1)[C@@H]1C=CC[C@@H]1[C@H](c1ccccn1)N2,25.8,-,50.5,17.3,24.8,-,-,
N#CC(C#SN)=C1CCCCC1,-,-,51.6,-,-,-,-,
COC(=O)CCC(=O)OC1(C)C(=O)C2=CN(CCCCO)C(c3ccc(OC)cc3)=CC2=C(Br)C1=O (stereo not drawn),.,80.2,66.5,.,.,28.0,60.4,
O=C(Nc1nnc(-c2ccccc2)o1)C1CCCN1S(=O)(=O)c1cccs1 (stereo not drawn),-,-,-,-,-,-,.,
CCc1cc[n+](-c2nc3ccccc3nc2C(=C=[N-])C#N)cc1,-,-,62.8,-,-,-,-,
CCN(c1ccccc1)S(=O)(=O)c1ccc(Cl)c(NC(=O)COC(=O)c2cc(O)c3ccccc3c2O)c1,.,47.6,51.2,.,.,25.9,-,
COc1ccc(CN(CCC(c2ccccc2)c2ccc(OC(C)C)cc2)C(=O)CCl)cc1OC (stereo not drawn),-,-,78.3,-,-,-,90.1,GSTO1 ABPP inh=90.0
COc1ccc(Oc2c(C)nc(SCC(=O)c3ccc(Cl)cc3)[nH]c2=O)cc1,-,-,-,-,-,-,.,
CC(=O)Nc1ccc(S(=O)(=O)N(C)c2ccc(OCC(=O)Nc3ccccc3C(C)=O)cc2)cc1,-,-,.,-,-,.,.,
Cc1cccc(N2CCN(S(=O)(=O)c3cnc[nH]3)CC2)c1C,-,-,-,-,-,-,.,
SMILES,TDP2 inh,Apaf-1 inh,GSTO1 inh,SIAE inh,TCR-CD3 inh,PAD4 FP inh,GSTO1 inh conf,others
C#CCOCCOCCOCCNc1nc(N2CCN(C(=O)[C@H]([C@@H](C)CC)n3cc(CCC(=O)O)nn3)CC2)nc(N2CCN(C(=O)[C@H](CCCCN)n3cc(CCC(=O)O)nn3)CC2)n1,-,.,.,-,-,.,.,
COc1cccc(N=Nc2ccc(O)c3ncccc23)c1,-,-,39,-,-,-,-,
O=C(CCl)Nc1cc(S(=O)(=O)N2CCCCCC2)ccc1Cl,-,-,95.9,-,-,-,95.9,
O=C(NC1(C(F)(F)F)Oc2ccccc2O1)N1CCCC1,-,-,47.6,-,-,-,-,
Cc1noc(NS(=O)(=O)c2ccc(NC(=O)CSc3ncccn3)cc2)c1C,-,-,55,-,-,-,-,
Cc1ccc(C)c(-n2c(SCC(=O)N3CCC(C(=O)O)CC3)nnc2-c2cccc(Cl)c2)c1,-,-,-,-,-,-,.,
CCN(CC)S(=O)(=O)c1ccc(N2CCOCC2)c(NC(=O)COc2ccccc2C#N)c1,-,-,-,-,-,-,.,
CC(=O)Oc1ccc(OC(C)=O)c(S(=O)(=O)c2ccc(C)c(C)c2)c1,-,-,46.8,-,-,-,-,
CCC(NC(C)C)C(O)c1ccc(O)c(O)c1 (stereo not drawn),-,-,50,-,-,-,-,
CCNc1ccccc(-c2ccc3ccccc3n2)c1=O,-,-,-,-,-,-,.,
O=C(CCl)N1CCN(S(=O)(=O)c2ccc3ccccc3c2)CC1,-,-,86.9,-,-,-,94.0,GSTO1 ABPP inh=88.0
CC(C)=NOc1cc(NC(=O)CCl)cc([N+](=O)[O-])c1,-,-,80.0,-,-,-,99.5,
NNC(=O)c1cc(O)c(O)c(O)c1,-,-,52.1,-,56.7,-,-,
Cc1cc(Cl)ccc1NC(=S)Nc1cccnc1,-,-,-,-,-,-,.,
N#CC1(NC(=O)COC(=O)c2cc(O)c3ccccc3c2O)CCCCC1,.,72.7,61.1,.,.,-,57.4,
O=C(COC(=O)c1ccc([N+](=O)[O-])o1)NCc1ccc(F)cc1,-,-,.,-,-,-,.,
Nc1c(C(=O)NCc2ccco2)sc2nc3c(cc12)C(=O)CCC3,-,-,47,-,-,-,-,
CN1CCN(C(=O)c2cccn(Cc3cccc(Cl)c3)c2=O)CC1,-,-,-,-,-,-,.,
O=[N+]([O-])c1ccc2c(c1N1CCCCC1)=NC1(CCCCC1)[N+]=2[O-],-,-,57.1,-,-,-,-,
CCOc1ccc(NC(=O)CN(C)C(=O)c2ccc(N3CCOCC3)c([N+](=O)[O-])c2)cc1OCC,-,-,-,-,-,-,.,
O=C(Nc1ccc2c(c1)OCO2)NC1(C(F)(F)F)Oc2ccccc2O1,-,-,47.8,-,-,-,-,
COc1cc(S(=O)(=O)Nc2ccc(C)cc2)ccc1N=Cc1c(C)[nH]n(-c2ccc(C)cc2)c1=O,-,-,-,-,-,-,.,
O=C(CCl)N(Cc1cc(=O)[nH]c2ccccc12)c1ccccc1,-,-,85,-,-,-,92,GSTO1 ABPP inh=-
COc1ccc(C(=O)NNC(=S)NC(=O)c2ccco2)cc1,-,-,-,-,-,-,.,
COc1ccc(/C=N/Nc2nc(-c3cccc(S(=O)(=O)N4CCCC4)c3)cs2)cc1OC,-,-,-,-,-,-,.,
COc1ccc(C2=Nn3c(nnc3-c3ccncc3)SC2)cc1OC,-,-,-,-,-,-,.,
Cc1onc(-c2ccccc2Cl)c1C(=O)NNC(=O)c1ccc(F)cc1,-,-,-,-,-,-,.,
Cc1ccc(S(=O)(=O)N2CCCCC2)cc1NS(=O)(=O)c1cccc(C(=O)O)c1,-,-,38.6,-,-,-,-,

# Screening results: PubChem, several laboratories
